This experiment deals with Putative P2Y purinoceptor 10 (Mus musculus) (UniProt Q8BFU7). As to the kind of experiment: Agonist activity at mouse P2Y10 receptor expressed in McA-RH7777 cells assessed as actin stress fiber formation at 1 uM after 30 mins by confocal microscopy. Format: cell-based. In outline: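 McA-RH7777 cells stably expressing mouse P2Y10, or mock retrovirus-infected, were grown on collagen I and serum-starved 1 h. They were stimulated with 1 μM compound in serum-free DMEM containing 0.01% fatty-acid-free BSA. […] F-actin fibers were imaged by confocal microscopy.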

The source made the active and inactive calls. No cut-off for these calls is given here.

Chain of Putative P2Y purinoceptor 10 (Mus musculus) (Q8BFU7 whole entry): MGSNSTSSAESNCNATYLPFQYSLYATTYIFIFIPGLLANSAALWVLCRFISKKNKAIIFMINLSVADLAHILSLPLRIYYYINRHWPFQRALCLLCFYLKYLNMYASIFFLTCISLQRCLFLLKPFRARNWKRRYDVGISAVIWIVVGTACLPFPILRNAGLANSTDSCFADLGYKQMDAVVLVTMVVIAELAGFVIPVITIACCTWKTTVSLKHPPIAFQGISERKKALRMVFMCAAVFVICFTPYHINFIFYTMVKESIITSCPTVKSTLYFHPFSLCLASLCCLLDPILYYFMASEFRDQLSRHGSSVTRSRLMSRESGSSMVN

As for `CCCCCCCCCCCOc1ccccc1CCC(=O)OCC(F)(F)COP(=O)(O)OC[C@H](N)C(=O)O`, the outcome was Active.
In the case of `CCCCCCCCCCCOc1cccc(CCC(=O)NC[C@@H](O)COP(=O)(O)O[C@@H](C)[C@H](N)C(=O)O)c1`, the result was inactive.
Consider `CCCCCCCC/C=C\CCCCCCCC(=O)OC[C@@H](O)COP(=O)(O)OC[C@H](N)C(=O)O`, for which the result was Active.
Then `CCCCCCCCCCCOc1ccccc1CCC(=O)OCCCOP(=O)(O)OC[C@H](N)C(=O)O`, with “Active”.
